In ChEMBL document CHEMBL1781989, “Novel β-carboline-tripeptide conjugates attenuate mesenteric ischemia/reperfusion injury in the rat” (2011):
Calls of active or inactive are those of the source. Non-standard residues stand in square brackets, D forms with d. Residues, ends and D or L forms follow the SMILES beside them. Tpi = O=C(O)[C@@H]1Cc2c([nH]c3ccccc23)CN1

Assays:
Mus musculus [1] = assay: Analgesic activity in ICR mouse assessed as increase in pain threshold at 0.10 mmol/kg, po after 180 mins by tail flick method (reference value: 8.75 +/- 9.73 %); assay type: functional
Mus musculus [2] = assay: Antiinflammatory activity in ICR mouse assessed as inhibition of xylene-induced ear edema at 0.10 mmol/kg, po administered 30 mins before xylene challenge measured after 2 hrs relative to control; assay type: functional
Procedure, shortened: (§1)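 Male ICR mice (20 ± 2 g), randomised to test, vehicle (CMC) and aspirin (10 mg/kg oral) groups. Test agents given orally as CMC suspension. After 30 min, 0.03 mL xylene applied to both faces of the right ear, left ear as control. At 2 h mice were killed and 7 mm ear punches weighed. Edema is the right-minus-left weight, and inhibition is taken against vehicle.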

Mus musculus [3] = assay: Analgesic activity in ICR mouse assessed as increase in pain threshold at 0.05 mmol/kg, po after 120 mins by tail flick method (reference value: 8.09 +/- 13.28 %); assay type: functional
Mus musculus [4] = assay: Analgesic activity in ICR mouse assessed as increase in pain threshold at 0.15 mmol/kg, po after 150 mins by tail flick method (reference value: 9.02 +/- 12.19 %); assay type: functional
Mus musculus [5] = assay: Analgesic activity in ICR mouse assessed as increase in pain threshold at 0.10 mmol/kg, po after 150 mins by tail flick method (reference value: 9.02 +/- 12.19 %); assay type: functional
Mus musculus [6] = assay: Analgesic activity in ICR mouse assessed as increase in pain threshold at 0.15 mmol/kg, po after 90 mins by tail flick method (reference value: 7.53 +/- 11.54 %); assay type: functional
Mus musculus [7] = assay: Antiinflammatory activity in ICR mouse assessed as inhibition of xylene-induced ear edema at 0.15 mmol/kg, po administered 30 mins before xylene challenge measured after 2 hrs relative to control; assay type: functional; procedure, shortened: as §1
Mus musculus [8] = assay: Analgesic activity in ICR mouse assessed as increase in pain threshold at 0.10 mmol/kg, po after 30 mins by tail flick method (reference value: 5.03 +/- 10.26 %); assay type: functional
Mus musculus [9] = assay: Analgesic activity in ICR mouse assessed as increase in pain threshold at 0.05 mmol/kg, po after 30 mins by tail flick method (reference value: 5.03 +/- 10.26 %); assay type: functional
Mus musculus [10] = assay: Analgesic activity in ICR mouse assessed as increase in pain threshold at 0.05 mmol/kg, po after 60 mins by tail flick method (reference value: 7.45 +/- 8.03 %); assay type: functional
Mus musculus [11] = assay: Analgesic activity in ICR mouse assessed as increase in pain threshold at 0.15 mmol/kg, po after 30 mins by tail flick method (reference value: 5.03 +/- 10.26 %); assay type: functional
Mus musculus [12] = assay: Antiinflammatory activity in ICR mouse assessed as inhibition of xylene-induced ear edema at 0.05 mmol/kg, po administered 30 mins before xylene challenge measured after 2 hrs relative to control; assay type: functional; procedure, shortened: as §1
Mus musculus [13] = assay: Analgesic activity in ICR mouse assessed as increase in pain threshold at 0.10 mmol/kg, po after 60 mins by tail flick method (reference value: 7.45 +/- 8.03 %); assay type: functional
Mus musculus [14] = assay: Analgesic activity in ICR mouse assessed as increase in pain threshold at 0.15 mmol/kg, po after 60 mins by tail flick method (reference value: 7.45 +/- 8.03 %); assay type: functional
Mus musculus [15] = assay: Antiinflammatory activity in po dosed ICR mouse assessed as inhibition of xylene-induced ear edema administered 30 mins before xylene challenge measured after 2 hrs; assay type: functional, organism-based; procedure, shortened: as §1
Mus musculus [16] = assay: Analgesic activity in ICR mouse assessed as increase in pain threshold at 0.15 mmol/kg, po after 180 mins by tail flick method (reference value: 8.75 +/- 9.73 %); assay type: functional
Mus musculus [17] = assay: Analgesic activity in ICR mouse assessed as increase in pain threshold at 0.05 mmol/kg, po after 150 mins by tail flick method (reference value: 9.02 +/- 12.19 %); assay type: functional
Mus musculus [18] = assay: Analgesic activity in ICR mouse assessed as increase in pain threshold at 0.05 mmol/kg, po after 180 mins by tail flick method (reference value: 8.75 +/- 9.73 %); assay type: functional
Mus musculus [19] = assay: Analgesic activity in ICR mouse assessed as increase in pain threshold at 0.15 mmol/kg, po after 120 mins by tail flick method (reference value: 8.09 +/- 13.28 %); assay type: functional
Mus musculus [20] = assay: Analgesic activity in ICR mouse assessed as increase in pain threshold at 0.05 mmol/kg, po after 90 mins by tail flick method (reference value: 7.53 +/- 11.54 %); assay type: functional
Mus musculus [21] = assay: Analgesic activity in ICR mouse assessed as increase in pain threshold at 0.10 mmol/kg, po after 90 mins by tail flick method (reference value: 7.53 +/- 11.54 %); assay type: functional
Mus musculus [22] = assay: Analgesic activity in ICR mouse assessed as increase in pain threshold at 0.10 mmol/kg, po after 120 mins by tail flick method (reference value: 8.09 +/- 13.28 %); assay type: functional
Rattus norvegicus [23] = assay: Antiinflammatory activity in mesenteric ischemia/reperfusion injury Wistar rat model assessed as reduction of focal denudation of epithelium villi at 20 mg/kg, ip administered 15 mins before and 1 hr after initiation of reperfusion by hematoxylin-eosin staining; assay type: functional, organism-based; parameters: dose 20 mg/kg
Procedure, shortened: (§2)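 Male Wistar rats (250–300 g) under pentobarbital (80 mg/kg ip) at 37 °C. Drug 20 mg/kg ip 15 min before reperfusion and 1 h into reperfusion, saline to other groups. Terminal ileum (10 mm) snap-frozen, cut at 4–5 µm by cryostat, stained with H&E, and viewed by light microscopy.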

Rattus norvegicus [24] = assay: Antiinflammatory activity in mesenteric ischemia/reperfusion injury Wistar rat model ileum assessed as reduction of mucosal damage at 20 mg/kg, ip administered 15 mins before and 1 hr after initiation of reperfusion by hematoxylin-eosin staining; assay type: functional, organism-based; parameters: dose 20 mg/kg; procedure, shortened: as §2
Rattus norvegicus [25] = assay: Antioxidant activity in mesenteric ischemia/reperfusion injury Wistar rat model assessed as decrease of myeloperoxidase activity in intestinal tissue at 20 mg/kg, ip administered 15 mins before and 1 hr after initiation of reperfusion; assay type: functional, organism-based; parameters: dose 20 mg/kg
Rattus norvegicus [26] = assay: Antioxidant activity in mesenteric ischemia/reperfusion injury Wistar rat model ileum assessed as restoration of glutathione levels at 20 mg/kg, ip administered 15 mins before and 1 hr after initiation of reperfusion by Beutler's method; assay type: functional, organism-based; parameters: dose 20 mg/kg
Procedure, shortened: (§3)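 Dosing 20 mg/kg ip 15 min before and 1 h after reperfusion onset. Intestinal MDA measured by the Beuge and Aust method as nmol/g tissue, and GSH by the Beutler method as µmol/g tissue.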

Rattus norvegicus [27] = assay: Antioxidant activity in mesenteric ischemia/reperfusion injury Wistar rat model ileum assessed as decrease of malondialdehyde levels at 20 mg/kg, ip administered 15 mins before and 1 hr after initiation of reperfusion by Beuge's method; assay type: functional, organism-based; parameters: dose 20 mg/kg; procedure, shortened: as §3
Mus musculus [28] = assay: Analgesic activity in ICR mouse assessed as increase in pain threshold at 0.15 mmol/kg, ip after 30 mins by tail flick method (reference value: 5.03 +/- 10.26 %); assay type: functional
Mus musculus [29] = assay: Analgesic activity in ICR mouse assessed as increase in pain threshold at 0.15 mmol/kg, ip after 150 mins by tail flick method (reference value: 9.02 +/- 12.19 %); assay type: functional
Mus musculus [30] = assay: Analgesic activity in ICR mouse assessed as increase in pain threshold at 0.15 mmol/kg, ip after 120 mins by tail flick method (reference value: 8.09 +/- 13.28 %); assay type: functional
Mus musculus [31] = assay: Analgesic activity in ICR mouse assessed as increase in pain threshold at 0.15 mmol/kg, ip after 180 mins by tail flick method (reference value: 8.75 +/- 9.73 %); assay type: functional
Mus musculus [32] = assay: Analgesic activity in ICR mouse assessed as increase in pain threshold at 0.15 mmol/kg, ip after 90 mins by tail flick method (reference value: 7.53 +/- 11.54 %); assay type: functional
Mus musculus [33] = assay: Analgesic activity in ICR mouse assessed as increase in pain threshold at 0.15 mmol/kg, ip after 60 mins by tail flick method (reference value: 7.45 +/- 8.03 %); assay type: functional

Structure (SMILES)	Activity (Mus musculus [1])	inhibition in vivo at 100 µmol/kg (Mus musculus [2])	Activity (Mus musculus [3])	Activity (Mus musculus [4])	Activity (Mus musculus [5])	Activity (Mus musculus [6])	inhibition in vivo at 150 µmol/kg (Mus musculus [7])	Activity (Mus musculus [8])	Activity (Mus musculus [9])	Activity (Mus musculus [10])	Activity (Mus musculus [11])	inhibition in vivo at 50 µmol/kg (Mus musculus [12])	Activity (Mus musculus [13])	Activity (Mus musculus [14])	inhibition (Mus musculus [15])	Activity (Mus musculus [16])	Activity (Mus musculus [17])	Activity (Mus musculus [18])	Activity (Mus musculus [19])	Activity (Mus musculus [20])	other results
NCCCC[C@H](NC(=O)[C@@H]1Cc2c([nH]c3ccccc23)CN1)C(=O)N[C@@H](Cc1ccccc1)C(=O)N[C@@H](Cc1c[nH]c2ccccc12)C(=O)O (H-[Tpi]KFW-OH)	14.38%	45.4%	18.99%	29.04%	21.39%	54.39%	55.2%	32.32%	11.55%	26.54%	44.27%	28.3%	34.48%	52.22%	Dose-dependent effect	25.69%	15.43%	9.06%	41.28%	23.58%	Activity (Mus musculus [21]): 38.33%; Activity (Mus musculus [22]): 23.08%
CC(C)C[C@H](NC(=O)[C@@H]1Cc2c([nH]c3ccccc23)CN1)C(=O)N[C@@H](Cc1ccccc1)C(=O)N[C@@H](Cc1c[nH]c2ccccc12)C(=O)O (H-[Tpi]LFW-OH)	13.42%	49.6%	17.97%	25.46%	22.13%	44.67%	60.7%	35.41%	29.22%	23.45%	48.25%	38.7%	37.65%	59.37%	Dose-dependent effect	18.86%	8.23%	7.46%	34.55%	20.65%	Activity (Rattus norvegicus [23]): Active; Activity (Rattus norvegicus [24]): Active; Activity (Rattus norvegicus [25]): Active; Activity (Rattus norvegicus [26]): Active; Activity (Mus musculus [21]): 32.73%; Activity (Rattus norvegicus [27]): Active; Activity (Mus musculus [22]): 25.45%
CN1CC[C@]23c4c5ccc(O)c4O[C@H]2[C@@H](O)C=C[C@H]3[C@H]1C5 [MORPHINE]	–	–	–	–	–	–	–	–	–	–	–	–	–	–	–	–	–	–	–	–	Activity (Mus musculus [28]): 142.2%; Activity (Mus musculus [29]): 64.55%; Activity (Mus musculus [30]): 98.78%; Activity (Mus musculus [31]): 57.43%; Activity (Mus musculus [32]): 139.03%; Activity (Mus musculus [33]): 175.78%
